Results reported in ChEMBL document CHEMBL3861997 (Bioorg Med Chem, 2016).

Key:
[1] = Anticoagulant activity in healthy human plasma assessed as increase in prothrombin time; type: functional
Method in brief: (§1)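 Concentration doubling clotting time (EC2x), human or rabbit plasma. Plasma from centrifugation at 2000 g, 10 min. Inhibitor stock in DMSO, serially diluted; clotting time measured in control plasma and plasma with five to seven inhibitor concentrations. PT run on temperature-controlled automated coagulation analyser with Thromborel-S reagent. Duplicate determinations at each concentration.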

[2] = Anticoagulant activity in rabbit plasma assessed as increase in prothrombin time; type: functional, Oryctolagus cuniculus; method in brief: as §1
[3] = Anticoagulant activity in rabbit plasma assessed as increase in activated partial thromboplastin time; type: functional, Oryctolagus cuniculus
[4] = Anticoagulant activity in healthy human plasma assessed as increase in activated partial thromboplastin time; type: functional
Rattus norvegicus = species on record: Rattus norvegicus; test: Antithrombotic activity in rat venous thrombus model assessed as inhibition of thrombus formation relative to control; type: functional
Method in brief: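 Rat venous stasis model: after 2 h the abdomen was reopened and the vena cava dissected longitudinally. Thrombus removed, held at 37 °C for 24 h, then dry weight measured.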

Coagulation factor X = Coagulation factor X (Homo sapiens, UniProt P00742); test: Inhibition of human coagulation factor 10a assessed as reduction in p-nitroaniline cleavage from pefachrome substrate preincubated for 10 mins followed by substrate addition measured after 20 mins
Sequence of Coagulation factor X (P00742 41-179 limits assumed): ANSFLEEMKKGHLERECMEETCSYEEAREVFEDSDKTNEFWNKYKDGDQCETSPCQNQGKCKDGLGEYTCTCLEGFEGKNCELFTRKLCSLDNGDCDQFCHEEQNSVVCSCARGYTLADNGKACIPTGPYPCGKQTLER
Sequence of Coagulation factor X (P00742 235-488 limits assumed): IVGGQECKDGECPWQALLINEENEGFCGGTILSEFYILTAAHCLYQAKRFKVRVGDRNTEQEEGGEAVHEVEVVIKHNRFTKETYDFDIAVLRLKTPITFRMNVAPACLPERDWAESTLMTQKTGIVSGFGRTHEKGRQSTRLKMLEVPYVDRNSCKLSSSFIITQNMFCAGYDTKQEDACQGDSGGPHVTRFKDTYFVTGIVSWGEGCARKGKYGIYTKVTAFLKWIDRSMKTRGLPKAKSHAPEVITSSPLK

| IC50 (Coagulation factor X) | Compound | 2PT [1] | 2PT [2] | 2aPTT [3] | 2aPTT [4] | inhibition (INH) (Rattus norvegicus) |
| --- | --- | --- | --- | --- | --- | --- |
| – | CCN(CC)Cc1cccn1-c1nn(-c2ccc(OC)cc2)c2c1CCN(c1ccc(N3CCCCC3=O)cc1)C2=O | 1.6 µM | 2.1 µM | 3.9 µM | 3.7 µM | – |
| – | COc1ccc(-n2nc(-c3n[nH]c(=O)n3-c3ccccc3C(F)(F)F)c3c2C(=O)N(c2ccc(N4CCCCC4=O)cc2)CC3)cc1 | 16.8 µM | 17.9 µM | 32.1 µM | 30.1 µM | – |
| 0.35 µM | COc1ccc(-n2nc(C(N)=O)c3c2C(=O)N(c2ccc(C4=NCCCN4)cc2)CC3)cc1 | 0.9 µM | 1.1 µM | 2 µM | 1.1 µM | 82% |
| – | COc1ccc(-n2nc(-c3n[nH]c(=O)n3-c3ccc(OC)cc3)c3c2C(=O)N(c2ccc(N4CCCCC4=O)cc2)CC3)cc1 | 14.8 µM | 9.2 µM | 19.2 µM | 21.3 µM | – |
| – | COCc1nc(-c2nn(-c3ccc(OC)cc3)c3c2CCN(c2ccc(N4CCCCC4=O)cc2)C3=O)n[nH]1 | 2.4 µM | 3 µM | 6 µM | 4.1 µM | – |
| 2.4 µM | COc1ccc(-n2nc(-c3ncn(C)n3)c3c2CCN(c2ccc(N4CCCCC4=O)cc2)C3=O)cc1 | 0.8 µM | 0.9 µM | 3 µM | 1.9 µM | 65% |
| – | O=C1CCCCN1c1ccc(N2CCc3c(-c4nc[nH]n4)nn(-c4ccc(Cl)cc4)c3C2=O)cc1 | 4.3 µM | 4.2 µM | 9.9 µM | 8.4 µM | – |
| – | O=C1CCCCN1c1ccc(N2CCc3c(-c4nc[nH]n4)nn(-c4ccc(F)cc4)c3C2=O)cc1 | 1.8 µM | 2.8 µM | 5.1 µM | 4.5 µM | – |
| – | COc1ccc(-n2nc(-c3nncn3CCN(C)C)c3c2C(=O)N(c2ccc(N4CCCCC4=O)cc2)CC3)cc1 | 3.9 µM | 4.4 µM | 8 µM | 7 µM | – |
| – | COc1ccc(-n2nc(-c3n[nH]c(=O)n3-c3ccccc3)c3c2C(=O)N(c2ccc(N4CCCCC4=O)cc2)CC3)cc1 | 12.9 µM | 13.3 µM | 22.1 µM | 20.3 µM | – |
| – | COc1ccc(-n2nc(-c3n[nH]c(C)n3)c3c2C(=O)N(c2ccc(N4CCCCC4=O)cc2)CC3)cc1 | 1.6 µM | 1.9 µM | 3.2 µM | 3.7 µM | – |
| 0.15 µM | COc1ccc(-n2nc(-c3nc[nH]n3)c3c2C(=O)N(c2ccc(N4CCCCC4=O)cc2)CC3)cc1 | 0.5 µM | 0.7 µM | 1.2 µM | 0.8 µM | 99% |
| – | COc1ccc(-n2nc(-c3nncn3CCCN(C)C)c3c2C(=O)N(c2ccc(N4CCCCC4=O)cc2)CC3)cc1 | 4.5 µM | 5.7 µM | 10.1 µM | 9 µM | – |
| – | COc1ccc(-n2nc(-c3n[nH]c(C4CCCO4)n3)c3c2C(=O)N(c2ccc(N4CCCCC4=O)cc2)CC3)cc1 (configuration not stated) | 3.9 µM | 5 µM | 7.9 µM | 6.3 µM | – |
| – | COc1ccc(-n2nc(-n3cccc3CN(C)C)c3c2C(=O)N(c2ccc(N4CCCCC4=O)cc2)CC3)cc1 | 1.5 µM | 1.9 µM | 3.2 µM | 3.5 µM | – |
| 0.85 µM | COc1ccc(-n2nc(-c3n[nH]c(C(C)(C)C)n3)c3c2C(=O)N(c2ccc(N4CCCCC4=O)cc2)CC3)cc1 | 1 µM | 1.4 µM | 4.1 µM | 2.3 µM | 70% |
| 1.99 µM | COc1ccc(-n2nc(C(N)=O)c3c2C(=O)N(c2ccc(C4=NCCN4)cc2)CC3)cc1 | 0.9 µM | 0.7 µM | 1 µM | 0.9 µM | 66% |
| – | O=C1CCCCN1c1ccc(N2CCc3c(-c4nc[nH]n4)nn(-c4ccc(OC(F)(F)F)cc4)c3C2=O)cc1 | 5.5 µM | 6.4 µM | 12 µM | 10.5 µM | – |
| – | CCN(CC)CCCn1cnnc1-c1nn(-c2ccc(OC)cc2)c2c1CCN(c1ccc(N3CCCCC3=O)cc1)C2=O | 5 µM | 6.1 µM | 11.1 µM | 10 µM | – |
| – | COc1ccc(-n2nc(-c3nncn3CCCN3CCOCC3)c3c2C(=O)N(c2ccc(N4CCCCC4=O)cc2)CC3)cc1 | 5.5 µM | 7.5 µM | 15 µM | 10.5 µM | – |
| – | O=C1CCCCN1c1ccc(N2CCc3c(-c4nc[nH]n4)nn(-c4ccc(Br)cc4)c3C2=O)cc1 | 6.4 µM | 7.9 µM | 10.2 µM | 11.3 µM | – |
| – | COc1ccc(-n2nc(C(N)=O)c3c2C(=O)N(c2ccc(N4CCCCC4=O)cc2)CC3)cc1 [APIXABAN] | 0.8 µM | 0.6 µM | 1.4 µM | 0.9 µM | 96% |
| – | COc1ccc(-n2nc(-c3n[nH]c(C4CC4)n3)c3c2C(=O)N(c2ccc(N4CCCCC4=O)cc2)CC3)cc1 | 3.5 µM | 4.9 µM | 6 µM | 5.1 µM | – |
| 2.4 µM | COc1ccc(-n2nc(-n3cccc3CN3CCOCC3)c3c2C(=O)N(c2ccc(N4CCCCC4=O)cc2)CC3)cc1 | 1.1 µM | 1.7 µM | 3.9 µM | 2.4 µM | 57% |
| – | O=C1CCCCN1c1ccc(N2CCc3c(-c4nc[nH]n4)nn(-c4ccc(OC(F)F)cc4)c3C2=O)cc1 | 3.6 µM | 4 µM | 7.8 µM | 6.6 µM | – |
| – | COc1ccc(-n2nc(-c3ncnn3C)c3c2CCN(c2ccc(N4CCCCC4=O)cc2)C3=O)cc1 | 3.3 µM | 4.1 µM | 15.1 µM | 10 µM | – |
